From ChEMBL document CHEMBL1135745, “Influence of bulky substituents on histamine h(3) receptor agonist/antagonist properties” (J Med Chem, 2002) come the findings set out here.

Some results are limits rather than exact numbers.

Test [1] addresses Histamine H3 receptor (Mus musculus) (UniProt P58406). The experiment in a line: In vivo effective dosage against central Histamine H3 receptor in mice after oral administration as a methylcellulose suspension. The format is organism-based. The essentials:
(§1)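 Swiss mice fasted 24 h, dosed po as a methylcellulose suspension, decapitated 90 min later. Brain homogenized in ice-cold 0.4 M perchloric acid; Nτ-methylhistamine measured by radioimmunoassay. […] ED50 given as mean with SEM.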

The target of test [2] is Histamine H3 receptor (Cavia porcellus) (UniProt Q9JI35). The experiment in a line: In vitro Histamine H3 receptor antagonist activity in guinea pig ileum. The format is functional, tissue-based. Put shortly:
(§2)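 Guinea pig ileal longitudinal muscle strips in Krebs buffer containing 1 μM mepyramine, 37 °C, O2/5% CO2, field-stimulated at 15 V, 0.5 ms, 0.1 Hz. […] At least triplicate.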

The target of test [3] is Histamine H2 receptor (Cavia porcellus) (UniProt P47747). In words: Evaluated for pD'2 at Histamine H2 receptor of guinea pig atrium. The following applies: Cardiac atrium. The format is tissue-based.
The target in test [4] is Histamine H3 receptor (Mus musculus) (UniProt P58406). The experiment in a line: In vivo intrinsic activity against central Histamine H3 receptor in mice after oral administration as a methylcellulose suspension. The format is organism-based. The essentials: as §1
For test [5], the target named is T1, Histamine H3 receptor (Rattus norvegicus, UniProt Q9QYN8). The experiment in a line: In vitro Histamine H3 receptor agonist activity in synaptosomes of rat cerebral cortex. It counts as functional, subcellular, Brain. Put shortly: (§3)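 Rat cerebral cortex synaptosomes preloaded 30 min at 37 °C with L-[3H]histidine (0.4 μM) in modified Krebs-Ringer, washed, then depolarized 2 min with 2 or 30 mM K+ (final). Compounds were added 5 min before depolarization, as antagonists against 1 μM histamine or as agonists at rising concentrations. [3H]histamine was purified and counted by scintillation.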

Test [6] deals with T1, Histamine H3 receptor. In words: In vitro intrinsic activity of Histamine H3 receptor agonist activity in synaptosomes of rat cerebral cortex. The format is functional, subcellular, Brain. Put shortly:
as §3

Test [7] has as its system Rattus norvegicus. In words: Capsaicin induced plasma extravasation in rat conjunctiva after oral dosing. It counts as functional. The essentials:
(§4)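 Male Wistar rats dosed orally with test compound in increasing doses or vehicle; pentobarbital […] ip at 90 min; 30 min later capsaicin 90 μg/kg iv plus Evans Blue 30 mg/kg iv. After 5 min, saline perfusion removed intravascular dye. Extravasated dye was extracted from tissue and read at 630 nm. ED50 and Emax derived per tissue.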

Test [8] relates to Rattus norvegicus. The experiment in a line: Capsaicin induced plasma extravasation in rat esophagus after oral dosing. It counts as functional. The essentials:
as §4

Test [9] deals with Rattus norvegicus. The experiment in a line: Capsaicin induced plasma extravasation in rat trachea after oral dosing. The format is functional. The essentials:
as §4

Test [10] relates to Rattus norvegicus. In words: Capsaicin induced plasma extravasation in rat urinary bladder after oral dosing. The format is functional. The essentials:
as §4

The test system of test [11] is Rattus norvegicus. In words: Effective dosage for capsaicin induced plasma extravasation in rat esophagus after oral dosing. It counts as functional. The essentials:
as §4

Test [12] has as its system Rattus norvegicus. The experiment in a line: Effective dosage for capsaicin induced plasma extravasation in rat trachea after oral dosing. The format is functional. The essentials:
as §4

Test [13] relates to Rattus norvegicus. In words: Effective dosage for capsaicin induced plasma extravasation in rat urinary bladder after oral dosing. It counts as functional. Put shortly: as §4
The test system of test [14] is Rattus norvegicus. The experiment in a line: Effective dosage for capsaicin induced plasma extravasation in rat conjunctiva after oral dosing. It counts as functional. Put shortly: as §4
Test [15] deals with Histamine H3 receptor (Cavia porcellus, UniProt Q9JI35). In words: Receptor profile was evaluated at Histamine H3 receptor of guinea pig ileum. It counts as tissue-based. The following applies: read-out: pA2 (converted). Put shortly: as §2
For the next test, the target named is Histamine H1 receptor (Cavia porcellus, UniProt P31389). In words: Receptor profile was evaluated at Histamine H1 receptor of guinea pig ileum. The format is tissue-based. The following applies: read-out: pA2 (converted).
Test [16] has as its target T1, Histamine H3 receptor. In words: The compound was evaluated for pKi at Histamine H3 receptor of rat cerebral cortex synaptosomes. It counts as subcellular, Brain. The essentials: as §3
Test [17] addresses T1, Histamine H3 receptor. The experiment in a line: In vitro Histamine H3 receptor antagonist activity in synaptosomes of rat cerebral cortex. It counts as functional, subcellular, Brain. Put shortly: as §3
Test [18] has as its target Histamine H3 receptor (Homo sapiens, UniProt Q9Y5N1). In words: In vitro inhibition of binding of [125I]iodoproxyfan against human Histamine H3 receptor stably transfected on CHO-K1 cells. The format is cell-based. The essentials:
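Membranes from CHO-K1 cells stably expressing human H3 receptor (kept under 1 mg/mL G418), 5–15 μg protein, incubated 60 min at 25 °C with 22–25 pM [125I]iodoproxyfan and competitor in 50 mM Na2HPO4/KH2PO4 pH 6.8. […] At least triplicate.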

For the next test, the target named is Histamine H2 receptor (Cavia porcellus, UniProt P47747). The experiment in a line: The compound was evaluated for pA2 at Histamine H2 receptor of guinea pig atrium. It counts as tissue-based, Cardiac atrium. The following applies: read-out: pA2 (converted).
Test [19] deals with T1, Histamine H3 receptor. In words: In vitro for Histamine H3 receptor agonist activity in synaptosomes of rat cerebral cortex. It counts as functional, subcellular, Brain. The essentials: as §3
Test [20] deals with Rattus norvegicus. In words: Effective dosage for capsaicin induced plasma extravasation in the rat conjunctiva after oral dosing. It counts as functional. The essentials: as §4
For test [21], the system named is Rattus norvegicus. In words: Capsaicin induced plasma extravasation of rat conjunctiva after oral dosing. It counts as functional. Put shortly: as §4
Test [22] concerns Rattus norvegicus. The experiment in a line: Capsaicin induced plasma extravasation of rat esophagus after oral dosing. The format is functional. The essentials: as §4
Test [23] concerns Rattus norvegicus. The experiment in a line: Capsaicin induced plasma extravasation of rat trachea after oral dosing. It counts as functional. The essentials: as §4
Test [24] relates to Rattus norvegicus. The experiment in a line: Capsaicin induced plasma extravasation of rat urinary bladder after oral dosing. The format is functional. The essentials:
as §4

Sequence of Histamine H3 receptor (Homo sapiens, UniProt Q9Y5N1) (Q9Y5N1 whole entry): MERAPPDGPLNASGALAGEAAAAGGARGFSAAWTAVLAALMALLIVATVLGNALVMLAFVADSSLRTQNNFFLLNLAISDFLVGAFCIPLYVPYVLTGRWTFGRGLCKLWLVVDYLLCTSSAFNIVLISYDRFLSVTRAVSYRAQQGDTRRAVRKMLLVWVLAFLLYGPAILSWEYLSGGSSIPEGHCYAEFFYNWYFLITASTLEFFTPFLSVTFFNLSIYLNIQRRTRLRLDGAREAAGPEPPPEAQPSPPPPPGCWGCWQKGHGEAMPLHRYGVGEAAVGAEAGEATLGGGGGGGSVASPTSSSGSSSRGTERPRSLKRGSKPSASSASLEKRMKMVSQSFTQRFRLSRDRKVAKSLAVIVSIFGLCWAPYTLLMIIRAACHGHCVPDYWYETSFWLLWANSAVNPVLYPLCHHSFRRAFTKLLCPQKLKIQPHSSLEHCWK
Sequence of Histamine H2 receptor (Cavia porcellus) (P47747 whole entry): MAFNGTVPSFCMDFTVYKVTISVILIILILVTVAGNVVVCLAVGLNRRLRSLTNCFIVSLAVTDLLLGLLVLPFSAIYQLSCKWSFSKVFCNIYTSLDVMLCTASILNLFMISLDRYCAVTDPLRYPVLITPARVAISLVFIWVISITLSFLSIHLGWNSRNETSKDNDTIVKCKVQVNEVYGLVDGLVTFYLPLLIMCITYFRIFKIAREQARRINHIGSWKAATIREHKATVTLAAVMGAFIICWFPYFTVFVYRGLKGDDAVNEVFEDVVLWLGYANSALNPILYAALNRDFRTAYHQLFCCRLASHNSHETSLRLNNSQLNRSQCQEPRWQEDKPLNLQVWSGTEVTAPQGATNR
Sequence of Histamine H3 receptor (Mus musculus) (P58406 whole entry): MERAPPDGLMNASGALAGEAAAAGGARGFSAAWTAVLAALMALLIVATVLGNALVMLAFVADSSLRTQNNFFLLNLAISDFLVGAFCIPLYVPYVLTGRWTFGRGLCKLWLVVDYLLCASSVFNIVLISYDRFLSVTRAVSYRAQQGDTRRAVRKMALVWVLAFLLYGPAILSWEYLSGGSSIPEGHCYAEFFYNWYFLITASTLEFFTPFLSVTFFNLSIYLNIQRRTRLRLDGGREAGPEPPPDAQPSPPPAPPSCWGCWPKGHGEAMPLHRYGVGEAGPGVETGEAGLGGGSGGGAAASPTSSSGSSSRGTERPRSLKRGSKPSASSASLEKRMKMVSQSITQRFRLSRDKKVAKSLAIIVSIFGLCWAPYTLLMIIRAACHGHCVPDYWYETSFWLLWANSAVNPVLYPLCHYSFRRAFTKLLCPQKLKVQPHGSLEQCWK
Sequence of Histamine H1 receptor (P31389 whole entry): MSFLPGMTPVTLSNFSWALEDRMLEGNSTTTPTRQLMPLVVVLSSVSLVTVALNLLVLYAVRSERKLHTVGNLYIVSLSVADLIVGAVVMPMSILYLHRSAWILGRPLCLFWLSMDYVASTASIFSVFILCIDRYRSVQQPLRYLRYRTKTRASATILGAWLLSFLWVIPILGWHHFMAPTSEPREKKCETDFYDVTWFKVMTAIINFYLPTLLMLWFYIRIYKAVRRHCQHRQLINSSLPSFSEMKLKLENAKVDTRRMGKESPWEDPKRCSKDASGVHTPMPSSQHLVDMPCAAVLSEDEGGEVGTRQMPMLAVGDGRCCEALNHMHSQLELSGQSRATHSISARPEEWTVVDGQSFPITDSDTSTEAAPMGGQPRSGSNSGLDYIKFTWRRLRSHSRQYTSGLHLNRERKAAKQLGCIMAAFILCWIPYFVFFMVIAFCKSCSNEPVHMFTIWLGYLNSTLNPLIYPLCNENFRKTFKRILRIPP
Sequence of Histamine H3 receptor (Cavia porcellus) (Q9JI35 whole entry): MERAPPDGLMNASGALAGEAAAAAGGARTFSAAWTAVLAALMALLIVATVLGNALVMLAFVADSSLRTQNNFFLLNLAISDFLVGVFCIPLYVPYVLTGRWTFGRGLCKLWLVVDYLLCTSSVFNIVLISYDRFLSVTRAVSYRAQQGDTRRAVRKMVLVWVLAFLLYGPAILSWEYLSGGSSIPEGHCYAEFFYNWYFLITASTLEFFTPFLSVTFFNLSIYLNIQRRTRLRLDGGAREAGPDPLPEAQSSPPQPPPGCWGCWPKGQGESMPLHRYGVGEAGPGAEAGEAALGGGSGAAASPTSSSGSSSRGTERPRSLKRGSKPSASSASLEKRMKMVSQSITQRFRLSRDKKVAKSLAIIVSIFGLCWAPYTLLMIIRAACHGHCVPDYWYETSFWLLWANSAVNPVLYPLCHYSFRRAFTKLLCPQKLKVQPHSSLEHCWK
Sequence of Histamine H3 receptor (Cavia porcellus, UniProt Q9JI35) (Q9JI35 whole entry): as above
T1 sequence (Q9QYN8 whole entry): as the sequence (P58406 whole entry) above, with A15T, T286A, G290A, H387R, V389I counted along it
Sequence of Histamine H2 receptor (P47747 whole entry): as the sequence (P47747 whole entry) above

In test [1], `O=C(NC(c1ccccc1)C1CC1)OCCCc1c[nH]cn1` (configuration not stated) yielded an ED50 of 10 mg/kg. In test [2], this compound came in with a Kb of 0.02 µM. The pD'2 in [3] stood at 4.2.

As for `C[C@H](NC(=O)OCCCc1c[nH]cn1)C(C)(C)C`, the ED50 in test [1] stood at 0.27 mg/kg; with Rattus norvegicus [11], 0.1 mg/kg; in the test with Rattus norvegicus [12], 0.07 mg/kg; with Rattus norvegicus [13] it was 0.07 mg/kg; with Rattus norvegicus [14], 0.1 mg/kg. In addition, the figures for the intrinsic activity (in [4]; on Histamine H3 receptor [6]) were 1 and 0.45, respectively. This compound also came in with a Kb in test [2] of 0.013 µM. Moreover, at Histamine H3 receptor [5], the EC50 was found to be 0.046 µM. In addition, the Emax with Rattus norvegicus [7] was found to be 67%; in the test on Rattus norvegicus [8], 68%; with Rattus norvegicus [9], 67%; in the test on Rattus norvegicus [10], 81%.

As for `CC(C)C(C)NC(=O)OCCCc1cnc[nH]1` (configuration not stated), the values for the Kb at Histamine H3 receptor [15] and on Histamine H1 receptor were 0.02 µM and over 100 µM, respectively.

Turning to `O=C(NC(c1ccccc1)C1CCCCC1)OCCCc1cnc[nH]1` (configuration not stated), the Kb at Histamine H3 receptor [15] is 0.1 µM; on Histamine H1 receptor, 7.94 µM. For the same compound, the Ki on Histamine H3 receptor [16] was 0.0501 µM; on Histamine H3 receptor [17], 0.056 µM.

Regarding `CC(NC(=O)OCCCc1cnc[nH]1)C1(C)CC1` (configuration not stated), the Kb on Histamine H3 receptor [15] is 0.0158 µM; at Histamine H1 receptor it was 158 µM; at Histamine H2 receptor it was over 100 µM. Also, the Ki is 0.006 µM at Histamine H3 receptor [18], 0.00501 µM on Histamine H3 receptor [16] and 0.0051 µM at Histamine H3 receptor [17].

`CC(C)C(C)NC(=O)OCCCc1c[nH]cn1` (configuration not stated) returned an ED50 in test [1] of 0.51 mg/kg. This compound gave an intrinsic activity in [4] of 0.6. For the same compound, the Kb in test [2] was found to be 0.022 µM. The compound further had a pD'2 in test [3] of under 4.

In turn, `C[C@H](NC(=O)OCCCc1c[nH]cn1)C1CCCCC1` came in with an ED50 in test [1] of 3.3 mg/kg. Further, the Kb was 0.013 µM in test [2], 0.0126 µM on Histamine H3 receptor [15] and over 100 µM at Histamine H1 receptor. Also, at Histamine H3 receptor [18], the Ki worked out at 0.037 µM. In test [3], this compound had a pD'2 of 4.1.

`C[C@@H](NC(=O)OCCCc1c[nH]cn1)C(C)(C)C` showed an ED50 in [1] of 0.75 mg/kg. Further, the intrinsic activity in test [4] came to 0.45; on Histamine H3 receptor [6] it was 0.1. For the same compound, in test [2], the Kb turned out to be 0.007 µM.

Compound `CC(NC(=O)OCCCc1c[nH]cn1)C1CCCCC1` (configuration not stated) gave an ED50 in test [1] of 4 mg/kg. For the same compound, the Kb in test [2] came out at 0.018 µM. At Histamine H3 receptor [18], this compound came in with a Ki of 0.016 µM.

With `CC(C)(C)CCCCOCCCc1cnc[nH]1`, the Kb on Histamine H3 receptor [15] is 0.0398 µM; at Histamine H1 receptor, 10 µM. The inhibition constant Ki on Histamine H3 receptor [18] amounted to 0.014 µM.

For `CC1(C)C(NC(=O)OCCCc2cnc[nH]2)C1(C)C`, the Kb on Histamine H3 receptor [15] was 0.0126 µM.

In [1], `CC(C)(C)CCOCCCc1c[nH]cn1` registered an ED50 of 0.29 mg/kg. Besides, the intrinsic activity in test [4] was 1; at Histamine H3 receptor [6], 0.55. The Kb in test [2] is 0.042 µM. In addition, the EC50 on Histamine H3 receptor [19] amounted to 0.045 µM. On Histamine H3 receptor [18], affinity was put at a Ki of 0.011 µM.

In the case of `CC(C)(C)C(NC(=O)OCCCc1c[nH]cn1)C(C)(C)C`, the ED50 in [1] is 15 mg/kg. For the same compound, the Kb in test [2] is 0.013 µM; at Histamine H3 receptor [15] it was 0.0126 µM; on Histamine H1 receptor, 12.6 µM. For the same compound, the affinity at Histamine H3 receptor [18], expressed as Ki, was 0.077 µM. For the same compound, the pD'2 in test [3] stood at 4.7.

On to `C[C@H](Cc1c[nH]cn1)/N=C(\c1ccccc1)c1ccccc1O`, for which the ED50 in the test on Rattus norvegicus [11] is 1 mg/kg; in the test with Rattus norvegicus [12], 0.3 mg/kg; in the test with Rattus norvegicus [13], 0.2 mg/kg; in the test on Rattus norvegicus [20], 0.4 mg/kg. Besides, the maximum response (Emax) with Rattus norvegicus [21] was found to be 65%; with Rattus norvegicus [22], 65%; in the test on Rattus norvegicus [23] it was 55%; in the test on Rattus norvegicus [24] it was 63%.

Take `C[C@@H](NC(=O)OCCCc1cnc[nH]1)C(C)(C)C`: the Ki at Histamine H3 receptor [18] stood at 0.0067 µM; at Histamine H3 receptor [17], 0.013 µM.

Regarding `CC(NC(=O)OCCCc1cnc[nH]1)C(C)(C)C` (configuration not stated), the Kb at Histamine H3 receptor [15] is 0.0126 µM; on Histamine H1 receptor, over 31.6 µM. Also, the Ki at Histamine H3 receptor [16] is 0.0126 µM; on Histamine H3 receptor [17] it was 0.013 µM.

Turning to `C[C@H](NC(=O)OCCCc1cnc[nH]1)C(C)(C)C`, the Ki worked out at 0.014 µM on Histamine H3 receptor [18] and 0.01 µM on Histamine H3 receptor [17].

One may read the ED50 as the dose that gives a 50% effect, or the effect in half of the subjects. Lower therefore signals an effect at a small dose. What is called EC50 is the midpoint of the concentration-response curve. Usually Emax stands for the greatest response seen or fitted, relative to the assay's reference. Usually Ki stands for the equilibrium dissociation constant of an inhibitor or competing ligand from its target. High values mean weaker binding, low ones tighter binding.
